PRMT1 inh: blocks human protein arginine methyltransferase 1 | Q99873 | recombinant PRMT1, activity-based probe fluorescence polarization | inhibition, % at 2.79 µM | 1.3% of 370,000 active | AID 652257;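 active = inhibition above about 21% made by adding two undisclosed values, limit read from the data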
MBD2 inh: blocks human MBD2 binding to methylated DNA | Q9UBB5 | TR-FRET, MBD2 binding to methylated oligonucleotide | inhibition, % at 4.4 µM | 0.31% of 370,000 active; in the data active = inhibition above about 13%
ABHD5-PLIN5 inh: inhibitors of human ABHD5-perilipin-5 interaction. Split G. princeps luciferase complementation, luminescence, 4 h. inhibition, % at 4 µM. 0.78% of 360,000 active;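 active = inhibition above the mean inhibition across every tested compound plus 3 SD, cut at about 22% in these data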
RBBP9 inh: inhibitors of human serine hydrolase RBBP9 | AID 1515 | O75884 | 0.2% of 220,000 active | recombinant RBBP9, FP-Rh probe fluorescence polarization | inhibition, % at 7.94 µM;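 active = inhibition above the campaign mean of all tested compounds plus 3 SD, cut at about 14% in these data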
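Material: RBBP9 protein. Amount: RBBP9 at 2.5 µM in dispensed solution, before mixing. Schedule: 30 min then 45 min, 25 °C. Medium: Tris buffer pH 8.0, NaCl, Pluronic. Measured by: fluorescence polarization. Measure: percent inhibition from mP, scaled between DMSO and no-protein wells. Replication: one well per compound.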
LEDGF integ inh: blocks HIV-1 LEDGF/p75-dependent DNA integration. TR-FRET IN-LEDGF/p75 DNA integration, Eu/Cy5. 0.64% of 370,000 active. inhibition, % at 3.7 µM;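 active = inhibition above the screen-wide mean plus 3 SD, cut at about 13% in these data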;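 also: signal is the Cy5 over europium emission ratio at 671 and 618 nm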
UHRF1 binding: UHRF1 methyl-DNA binding inhibition | Q96T88 | UHRF1 binding to methylated oligo, TR-FRET | inhibition, % at 4.4 µM | 0.75% of 370,000 active | AID 687016; in the data active = inhibition above about 21%;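 also: UHRF1 SRA domain binding a hemimethylated CpG hairpin DNA probe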
ABHD5 PLIN5 conf: confirmation of human ABHD5-PLIN5 interaction inhibitors. 67% of 2,200 active. biochemical ABHD5-PLIN5 interaction, luminescence. shares compounds with ABHD5-PLIN5 inh. inhibition, % at 4 µM; in the data active = inhibition above about 23%
HNF4 split-luc: active in HNF4 split-luciferase counter-screen for ABHD5-PLIN5 inhibitors | shares compounds with ABHD5-PLIN5 inh | HNF4 dimerization, luminescence, biochemical | inhibition, % at 4 µM | 77% of 2,200 active | AID 651674;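 active = mean inhibition across replicate wells exceeding the computed hit threshold, cut at about 13% in these data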;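 also: light from luciferase halves that rejoin when HNF4 fusion proteins dimerize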
Numbers stand for hits. In the library only some 3.1% were active in any assay of this set; here they are far more common.

For C=CCSC1=C(C#N)C(c2ccccc2C)CC(=O)N1 (configuration not stated) the results were PRMT1 inh inactive, MBD2 inh inactive, ABHD5-PLIN5 inh inactive, RBBP9 inh inactive, LEDGF integ inh inactive and UHRF1 binding inactive.
Screening O=C(/C=C/c1cn(-c2ccccc2)nc1-c1cccs1)NCCN1CCOCC1 returned PRMT1 inh inactive, MBD2 inh inactive, ABHD5-PLIN5 inh 32, RBBP9 inh inactive, LEDGF integ inh inactive, UHRF1 binding inactive, ABHD5 PLIN5 conf inactive and HNF4 split-luc inactive.
Screening CCC(C)NC(=O)CCn1c(-c2ccc(F)cc2)cc(C(C)=O)c1C (configuration not stated) returned PRMT1 inh inactive, MBD2 inh inactive, ABHD5-PLIN5 inh inactive, RBBP9 inh inactive, LEDGF integ inh inactive and UHRF1 binding inactive.
CC(C)(C)S(=O)N1Cc2cc(C(=O)N[C@@H]3CCN(Cc4ccccc4)C3)nc(-c3cccc(-c4cc5ccccc5o4)c3)c2[C@@H]1CCO (some centres not stated) was read as PRMT1 inh inactive, MBD2 inh inactive, ABHD5-PLIN5 inh 26, LEDGF integ inh inactive, UHRF1 binding inactive, ABHD5 PLIN5 conf inactive and HNF4 split-luc inactive.
Screening O=S(=O)(/C(=C\c1ccc(C(F)(F)F)cc1)c1nc2ccccc2[nH]1)c1ccccc1 returned ABHD5-PLIN5 inh 86, ABHD5 PLIN5 conf 101 and HNF4 split-luc 96.
CN(C)CCCN(C(=O)c1ccco1)c1nc2ccc(Cl)cc2s1 was read as PRMT1 inh inactive, MBD2 inh inactive, ABHD5-PLIN5 inh 23.9, RBBP9 inh inactive, LEDGF integ inh inactive, UHRF1 binding inactive, ABHD5 PLIN5 conf inactive and HNF4 split-luc inactive.
Screening COc1cc(/C=C2\COC/C(=C\c3ccc(O)c(OC)c3)C2=O)ccc1O returned PRMT1 inh inactive, MBD2 inh inactive, ABHD5-PLIN5 inh 54, RBBP9 inh inactive, LEDGF integ inh inactive, UHRF1 binding inactive, ABHD5 PLIN5 conf 90 and HNF4 split-luc 84.
CCOC(=O)C1Nc2ccc(C(F)(F)F)cc2C2c3ccccc3CC12 (configuration not stated) was read as PRMT1 inh inactive, MBD2 inh inactive, ABHD5-PLIN5 inh inactive, LEDGF integ inh inactive and UHRF1 binding inactive.
CN(C)CCCN(C(=O)CCc1ccccc1)c1nc2ccc(Br)cc2s1 was read as PRMT1 inh inactive, MBD2 inh inactive, ABHD5-PLIN5 inh 39.0, RBBP9 inh inactive, LEDGF integ inh inactive, UHRF1 binding inactive, ABHD5 PLIN5 conf 26.5 and HNF4 split-luc inactive.
O=C(CSc1nnc(-c2ccccc2)n1-c1ccc(Cl)cc1)c1ccc(Cl)cc1 was read as PRMT1 inh inactive, MBD2 inh inactive, LEDGF integ inh inactive and UHRF1 binding inactive.
Screening O=C(/C(=C/c1ccc(Cl)cc1)c1nc2ccccc2[nH]1)c1ccccc1 returned PRMT1 inh inactive, MBD2 inh inactive, ABHD5-PLIN5 inh 27.9, RBBP9 inh inactive, LEDGF integ inh inactive, UHRF1 binding inactive, ABHD5 PLIN5 conf 100.1 and HNF4 split-luc 93.8.
For COc1ccc(/C=C2\CCC/C(=C\c3ccc(OC)c(OC)c3OC)C2=O)c(OC)c1OC the results were PRMT1 inh inactive, MBD2 inh inactive, ABHD5-PLIN5 inh 38, LEDGF integ inh inactive, UHRF1 binding inactive, ABHD5 PLIN5 conf inactive and HNF4 split-luc 16.
For CCCCN(C)C(=O)CSc1nnc(-c2cc(OC)c(OC)c(OC)c2)o1 the results were PRMT1 inh inactive, MBD2 inh inactive, LEDGF integ inh inactive and UHRF1 binding inactive.
O=C1c2ccccc2NC(c2ccc(-c3ccc(Br)cc3)o2)N1O (configuration not stated) was read as PRMT1 inh inactive, MBD2 inh inactive, ABHD5-PLIN5 inh inactive, RBBP9 inh inactive, LEDGF integ inh inactive and UHRF1 binding inactive.
`CSc1cccc(NC(=S)NN/C(=N/S(=O)(=O)c2ccccc2)N2CCCC2)c1` gave PRMT1 inh inactive, MBD2 inh inactive, LEDGF integ inh inactive and UHRF1 binding inactive.
`N#CC1=C(N)SC(N)=C(C#N)C1c1ccc(C(F)(F)F)cc1` gave RBBP9 inh inactive.
Screening CCOC(=O)[C@@H]1CSCCS(=O)(=O)N1C(=O)[C@H](CC(C)C)NC(=O)OC(C)(C)C returned PRMT1 inh inactive, MBD2 inh inactive, LEDGF integ inh inactive and UHRF1 binding inactive.
Screening COc1ccc(/C=C/C(=O)Nc2ccccc2Cl)cc1S(=O)(=O)N1CCOCC1 returned PRMT1 inh inactive, MBD2 inh inactive, ABHD5-PLIN5 inh inactive, RBBP9 inh inactive, LEDGF integ inh inactive and UHRF1 binding inactive.
`COc1ccc(-n2c(N)c(C(=O)NCc3ccco3)c3nc4ccccc4nc32)cc1` gave PRMT1 inh inactive, MBD2 inh inactive, ABHD5-PLIN5 inh 33, RBBP9 inh inactive, LEDGF integ inh inactive, UHRF1 binding inactive, ABHD5 PLIN5 conf 31 and HNF4 split-luc 32.
`COCCCNC(=O)C[C@H]1C[C@H](C(=O)N2CCCCC2)[C@@]2(CCc3ccccc3)c3[nH]c4cc(-c5ccco5)ccc4c3CCN2C1=O` gave PRMT1 inh inactive, MBD2 inh inactive, ABHD5-PLIN5 inh 28, LEDGF integ inh inactive, UHRF1 binding inactive, ABHD5 PLIN5 conf inactive and HNF4 split-luc 26.
Screening CCCCC(=O)NC(c1ccc(N(C)C)cc1)c1ccc2cccnc2c1O (configuration not stated) returned PRMT1 inh inactive, MBD2 inh inactive, ABHD5-PLIN5 inh 23, LEDGF integ inh inactive, UHRF1 binding inactive, ABHD5 PLIN5 conf inactive and HNF4 split-luc inactive.
Screening CN(C)c1ccc(Cc2cc3c(O)ccc(O)c3cc(Cc3ccc(N(C)C)cc3)c2=O)cc1 returned PRMT1 inh 79, MBD2 inh 35, ABHD5-PLIN5 inh 87, LEDGF integ inh 63, UHRF1 binding 51, ABHD5 PLIN5 conf 95 and HNF4 split-luc 47.
Screening N#C/C(=C/c1cccc(O)c1)C(=O)NCc1ccc(Cl)cc1 returned PRMT1 inh inactive, MBD2 inh inactive, ABHD5-PLIN5 inh 24, LEDGF integ inh inactive, UHRF1 binding inactive, ABHD5 PLIN5 conf 64 and HNF4 split-luc 55.
Cc1cc2c(c(=O)o1)[C@@]1(C(=O)N(C)c3cccc(Br)c31)C1=C(CCCC1=O)O2 was read as PRMT1 inh inactive, MBD2 inh inactive, LEDGF integ inh inactive and UHRF1 binding inactive.
For COc1cc(N2C(=O)C=CC2=O)c(OC)cc1Cl the results were PRMT1 inh 90, MBD2 inh inactive, ABHD5-PLIN5 inh 39, RBBP9 inh inactive, LEDGF integ inh inactive, UHRF1 binding inactive, ABHD5 PLIN5 conf 44 and HNF4 split-luc 104.
Cc1nc2ccccc2c(N)c1C(=O)/C=C/c1ccccc1 was read as PRMT1 inh inactive, MBD2 inh inactive, ABHD5-PLIN5 inh 34, LEDGF integ inh inactive, UHRF1 binding inactive, ABHD5 PLIN5 conf 41 and HNF4 split-luc 37.
Screening CC(C)C[C@H]1COc2cc(Br)ccc2S(=O)(=O)N1Cc1cn(Cc2ccc(C(F)(F)F)cc2)nn1 returned PRMT1 inh inactive, MBD2 inh inactive, LEDGF integ inh inactive and UHRF1 binding inactive.
`C=CCn1c(SCC(=O)NCCOC)nc2scc(-c3ccco3)c2c1=O` gave PRMT1 inh 47.3, MBD2 inh inactive, ABHD5-PLIN5 inh 31.6, RBBP9 inh inactive, LEDGF integ inh inactive, UHRF1 binding inactive, ABHD5 PLIN5 conf 42.1 and HNF4 split-luc 81.7.

Bioassay records from PubChem BioAssay.
